Where “and” joins values, the source holds several entries; their conditions need not be identical. Equal values may be shown once.
Tested on: Fibroblast
Assay: Multiplex assay against human fibroblast
Format: toxicity, cell-based
Summary of the method: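 Values for tubulin, mitochondrial-mass and membrane-permeability phenotypes are per cents of cells with healthy nuclei. These cells were identified by CellPathfinder machine-learning gating of live cells that had been stained at seeding with Hoechst33342, BioTracker Green Microtubule Cytoskeleton Dye, MitoTracker Red and Annexin V Alexa Fluor 680 and imaged on a CQ1 microscope at 37°C and 5% CO2 after compound addition. The gating first set Hoechst high-intensity objects apart from normal cells, then split normal cells into healthy, pyknosed or fragmented nuclei, and pyknosed cells into mitotic or apoptotic.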

[1] = 12 h, 10 µM, compound concentration 10 uM
[2] = 24 h, 10 µM, compound concentration 10 uM
[3] = 48 h, 10 µM, compound concentration 10 uM
[4] = 12 h, 1 µM, compound concentration 1 uM
[5] = 24 h, 1 µM, compound concentration 1 uM
[6] = 48 h, 1 µM, compound concentration 1 uM

CC(=O)O[C@H]1C(=O)[C@@]2(C)[C@H]([C@H](OC(=O)c3ccccc3)[C@]3(O)C[C@H](OC(=O)[C@H](O)[C@@H](NC(=O)c4ccccc4)c4ccccc4)C(C)=C1C3(C)C)[C@]1(OC(C)=O)CO[C@@H]1C[C@@H]2O [PACLITAXEL]
Population Apoptotic (%) [1]: 65% and 39% | Population Fragmented Nuclei (%) [1]: 19% and 34% | Population Healthy Nuclei (%) [1]: 63% and 39% | Population Hoechst High Intensity Objects (%) [1]: 5% and 1% | Population Membrane Permeable-Phenotype (%) [1]: 0% and 6% | Population Mitochondria Different-Phenotype (%) [1]: 10% and 13% | Population Mitotic Cells (%) [1]: 34% and 60% | Population Normal (%) [1]: 94% and 98% | Population Pyknosed Nuclei (%) [1]: 16% and 25% | Population Tubulin-Different-Phenotype (%) [1]: 17% and 44% | Total Cell Count [1]: 167 and 111 | Population Apoptotic (%) [2]: 70% and 30% | Population Fragmented Nuclei (%) [2]: 19% and 36% | Population Healthy Nuclei (%) [2]: 63% and 45% | Population Hoechst High Intensity Objects (%) [2]: 1% and 2% | Population Membrane Permeable-Phenotype (%) [2]: 0% and 6% | Population Mitochondria Different-Phenotype (%) [2]: 9% and 10% | Population Mitotic Cells (%) [2]: 29% and 70% | Population Normal (%) [2]: 98% and 97% | Population Pyknosed Nuclei (%) [2]: 16% and 18% | Total Cell Count [2]: 164 and 114 | Population Apoptotic (%) [3]: 76% and 54% | Population Fragmented Nuclei (%) [3]: 31% and 48% | Population Healthy Nuclei (%) [3]: 50% and 42% | Population Hoechst High Intensity Objects (%) [3]: 4% and 0% | Population Membrane Permeable-Phenotype (%) [3]: 0% and 3% | Population Mitochondria Different-Phenotype (%) [3]: 16% and 9% | Population Mitotic Cells (%) [3]: 23% and 45% | Population Normal (%) [3]: 95% and 100% | Population Pyknosed Nuclei (%) [3]: 17% and 8% | Population Tubulin-Different-Phenotype (%) [3]: 20% and 40% | Total Cell Count [3]: 177 and 129

CC(=O)NCC(=O)N1[C@@H]2CC[C@H]1c1ccc(Nc3ncc(C(F)(F)F)c(NC4CCC4)n3)cc12 [PF-03814735]
Population Apoptotic (%) [4]: 14.81% and 22.73% | Population Fragmented Nuclei (%) [4]: 12.78% and 6.01% | Population Healthy Nuclei (%) [4]: 72.22% and 81.97% | Population Hoechst High Intensity Objects (%) [4]: 0% | Population Membrane Permeable-Phenotype (%) [4]: 4.62% and 4% | Population Mitochondria Different-Phenotype (%) [4]: 7.69% and 10.67% | Population Mitotic Cells (%) [4]: 85.19% and 77.27% | Population Normal (%) [4]: 100% | Population Pyknosed Nuclei (%) [4]: 15% and 12.02% | Population Tubulin-Different-Phenotype (%) [4]: 20% and 22.67% | Total Cell Count [4]: 180 and 183 | Population Apoptotic (%) [1]: 46.51% and 79.49% | Population Fragmented Nuclei (%) [1]: 20.25% and 27.83% | Population Healthy Nuclei (%) [1]: 53.37% and 53.77% | Population Hoechst High Intensity Objects (%) [1]: 0% | Population Membrane Permeable-Phenotype (%) [1]: 25.29% and 34.21% | Population Mitochondria Different-Phenotype (%) [1]: 17.24% and 20.18% | Population Mitotic Cells (%) [1]: 53.49% and 20.51% | Population Normal (%) [1]: 100% | Population Pyknosed Nuclei (%) [1]: 26.38% and 18.4% | Population Tubulin-Different-Phenotype (%) [1]: 36.78% and 78.07% | Total Cell Count [1]: 163 and 212 | Population Apoptotic (%) [5]: 18.18% and 31.25% | Population Fragmented Nuclei (%) [5]: 18.48% and 9.2% | Population Healthy Nuclei (%) [5]: 75.54% and 81.61% | Population Hoechst High Intensity Objects (%) [5]: 0% | Population Membrane Permeable-Phenotype (%) [5]: 9.35% and 5.63% | Population Mitochondria Different-Phenotype (%) [5]: 5.76% and 6.34% | Population Mitotic Cells (%) [5]: 81.82% and 68.75% | Population Normal (%) [5]: 100% | Population Pyknosed Nuclei (%) [5]: 5.98% and 9.2% | Population Tubulin-Different-Phenotype (%) [5]: 17.99% and 28.87% | Total Cell Count [5]: 184 and 174 | Population Apoptotic (%) [2]: 39.13% and 90.32% | Population Fragmented Nuclei (%) [2]: 24.36% and 32.26% | Population Healthy Nuclei (%) [2]: 46.15% and 39.17% | Population Hoechst High Intensity Objects (%) [2]: 0% | Population Normal (%) [2]: 100% | Population Pyknosed Nuclei (%) [2]: 29.49% and 28.57% | Population Tubulin-Different-Phenotype (%) [2]: 31.94% and 67.06% | Total Cell Count [2]: 156 and 217 | Population Fragmented Nuclei (%) [6]: 18.54% and 6.41% | Population Healthy Nuclei (%) [6]: 75.28% and 89.74% | Population Hoechst High Intensity Objects (%) [6]: 0% | Population Membrane Permeable-Phenotype (%) [6]: 1.49% and 7.14% | Population Normal (%) [6]: 100% | Population Pyknosed Nuclei (%) [6]: 6.18% and 3.85% | Population Tubulin-Different-Phenotype (%) [6]: 14.18% and 30.71% | Total Cell Count [6]: 178 and 156 | Population Apoptotic (%) [3]: 36.84% and 83.78% | Population Fragmented Nuclei (%) [3]: 23.6% and 31.34% | Population Healthy Nuclei (%) [3]: 64.6% and 51.61% | Population Hoechst High Intensity Objects (%) [3]: 0% | Population Mitochondria Different-Phenotype (%) [3]: 26.92% and 25% | Population Normal (%) [3]: 100% | Population Pyknosed Nuclei (%) [3]: 11.8% and 17.05% | Total Cell Count [3]: 161 and 217

Source: ChEMBL document CHEMBL5724801, “EUbOPEN Chemogenomics Library - Multiplex” (2024)
